Data on 16 compounds can be found in paper PMC8884033 (Journal of medicinal chemistry, 2021).

One series relates to GALK2. As to conditions: cited from earlier work.
Series [1] concerns Fibroblasts derived from GALT-deficient patients. As to conditions: primary fibroblast cells from patients with classic galactosemia; cited from earlier work.
The next series deals with other kinases. Nature of the series: KINOMEScan screen. Type of series: binding. As to conditions: KINOMEScan at 10 μM.
Series [2] has as its target T1, mouse recombinant GALK1 (Mus musculus, UniProt Q9R0N0). As to conditions: read-out: IC50 against mouse recombinant GALK1; previously reported lead; cited from earlier work.
For series [3], the target named is T2, recombinant human GALK1 (Homo sapiens, UniProt P51570). As to conditions: read-out: IC50 against human recombinant GALK1; previously reported lead; cited from earlier work.
T2 sequence (P51570 whole entry): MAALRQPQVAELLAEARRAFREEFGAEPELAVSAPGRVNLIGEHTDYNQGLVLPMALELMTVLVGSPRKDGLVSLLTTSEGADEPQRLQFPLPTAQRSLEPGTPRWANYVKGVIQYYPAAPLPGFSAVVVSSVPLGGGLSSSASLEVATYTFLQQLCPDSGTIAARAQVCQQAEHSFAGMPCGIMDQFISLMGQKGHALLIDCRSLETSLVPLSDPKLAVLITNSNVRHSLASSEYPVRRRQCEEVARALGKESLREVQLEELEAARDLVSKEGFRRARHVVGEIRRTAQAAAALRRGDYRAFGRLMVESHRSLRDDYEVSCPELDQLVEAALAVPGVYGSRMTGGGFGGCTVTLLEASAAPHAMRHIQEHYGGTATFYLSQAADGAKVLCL
In series [4] the target is T2, recombinant human GALK1. In words: GALK1 biochemical assay. As to conditions: for fold improvement in potency compared to compound 2: ratio of GALK1 IC50 vs 2.
Series [5] can be described thus: Parallel artificial membrane permeability assay. The class given is in vitro ADME. As to conditions: pH 7.4. An outline of the steps: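 Stirred double-sink PAMPA with a lipid/dodecane membrane designed to model GI passive permeability. Donor and acceptor both at pH 7.4. Test compound from 10 mM DMSO stock, diluted to 0.05 mM in pH 7.4 buffer (0.5% DMSO final). Permeation ran 30 min at room temperature with donor stirring. Donor and acceptor concentrations read by UV plate reader.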

The target in series [6] is T1, mouse recombinant GALK1. In words: GALK1 biochemical assay, mouse enzyme.
Series [7] deals with Fibroblasts derived from GALT-deficient patients. In words: Cellular Gal-1P accumulation assay after galactose challenge. The class given is cell-based, human. As to conditions: at 3 μM, patient fibroblasts. An outline of the steps: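 GALT-deficient patient fibroblasts kept in galactose-free DMEM with 10% FBS. Inhibitor added at set concentrations for 2 to 4 h at 37 °C. Galactose then added to 0.05% for a 4 h challenge. Cells PBS-washed twice and lysed in ice-cold hypotonic buffer (25 mM Tris-HCl pH 7.4, 25 mM NaCl, 0.5 mM EDTA, protease inhibitors). Lysate needle-sheared, then spun 16,000g for 20 min at 4 °C. Gal-1P measured by alkaline phosphatase-coupled method and normalized to protein.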

Series [8] is described as follows: Human liver microsome stability. Type of series: in vitro ADME. As to conditions: liver microsomes, pH 7.4. (Microsomes from liver hold many membrane-bound enzymes, among them those of drug oxidation.)
Series [9] in a line: Mouse pharmacokinetic studies. Type of series: in vivo, CD1 mice. A digest of the protocol:
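Fed CD1 mice, 6–8 weeks old, ~25–30 g. Given single IP (50 mpk), PO (30 mpk) or IV doses as solutions in 5% NMP/25% PEG 300/70% of 15% w/w Kolliphor HS 15 in water (5, 3 and 0.6 mg/mL for IP, PO and IV). Heart-puncture blood taken into heparin-Na from 3 mice per time, 5 min–24 h. Plasma analysed by LC/MS/MS. Once-daily cageside observations.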

Setting [10] is: male, CD1, mouse, plasma, iv, 3 mg/kg.

pIC50: −log10 of the molar value. A value given as a limit tells only on which side of the number the result lay.

The pIC50 is the IC50 on a negative log10 scale, so that one unit is a factor of ten. For orientation: Papp means the rate of passage across a membrane or cell layer, normalised by area and donor concentration. A high value points to ready permeation. Usually half-life stands for the time needed for the level to fall by half in the phase considered. Low values mean fast loss, high ones slow loss. As usually defined, the clearance is a measure of how efficiently the substance is removed, as volume per time. A lower clearance goes with inefficient removal.

T1 sequence (Q9R0N0 whole entry): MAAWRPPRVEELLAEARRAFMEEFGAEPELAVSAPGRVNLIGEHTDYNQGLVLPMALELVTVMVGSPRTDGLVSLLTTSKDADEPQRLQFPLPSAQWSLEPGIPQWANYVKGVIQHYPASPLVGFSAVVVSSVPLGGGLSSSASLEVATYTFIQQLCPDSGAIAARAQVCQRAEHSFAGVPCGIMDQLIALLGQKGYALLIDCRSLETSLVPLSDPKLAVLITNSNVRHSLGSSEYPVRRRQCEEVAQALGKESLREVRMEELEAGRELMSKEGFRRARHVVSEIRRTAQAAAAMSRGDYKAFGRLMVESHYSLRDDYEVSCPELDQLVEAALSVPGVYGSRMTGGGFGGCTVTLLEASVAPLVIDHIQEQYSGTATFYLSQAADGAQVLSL

Take `O=C1CCCC2=C1C(c1[nH]ncc1Cl)N=C(Nc1nc3ccccc3o1)N2` (centres unmarked) [Compound 1]: the “activity against GALK2” value in the series with GALK2 was “inactive”. In [1], the “effect on gal-1P levels” value is “lowered gal-1P levels”. In addition, the “cross-reactivity against other kinases” value with other kinases is recorded as “negligible cross-reactivity”. Moreover, the negative logarithm of the IC50 (pIC50) at mouse recombinant GALK1 [2] is 4.86; at recombinant human GALK1 [3], 5.11.
Take `CC1=C(C(=O)Nc2cccc(C(=O)O)c2)C(c2ccccc2Cl)N=C(Nc2nc3ccccc3o2)N1` (centres unmarked) [Compound 15, 3-(2-(Benzo[d]oxazol-2-ylamino)-4-(2-chlorophenyl)-6-methyl-1,4-dihydropyrimidine-5-carboxamido)benzoic Acid]: the “fold improvement in potency compared to compound 2” value at recombinant human GALK1 [4] is on record as more than 5 fold.
Still for that read-out and setting: with `CC1=C(C(=O)Nc2ccc(C(=O)O)cc2)C(c2ccccc2Cl)N=C(Nc2nc3ccccc3o2)N1` (centres unmarked) [Compound 16, 4-(2-(Benzo[d]oxazol-2-ylamino)-4-(2-chlorophenyl)-6-methyl-1,4-dihydropyrimidine-5-carboxamido)benzoic Acid] the figure was more than 5 fold.
In the case of `CC1=C(C(=O)NCc2ccc(C(=O)O)cc2)C(c2ccccc2Cl)N=C(Nc2nc3ccccc3o2)N1` (centres unmarked) [Compound 25, 4-((2-(Benzo[d]oxazol-2-ylamino)-4-(2-chlorophenyl)-6-methyl-1,4-dihydropyrimidine-5-carboxamido)methyl)benzoic Acid], on recombinant human GALK1 [4] (GALK1 IC50 vs 24), the “fold better than 24” value turned out to be 2 fold.
Consider `CC1=C(C(=O)NCc2cn(C)cn2)C(c2ccccc2Cl)N=C(Nc2nc3ccccc3o2)N1` (centres unmarked) [Compound 32, 2-(Benzo[d]oxazol-2-ylamino)-4-(2-chlorophenyl)-6-methyl-N-((1-methyl-1H-imidazol-4-yl)methyl)-1,4-dihydropyrimidine-5-carboxamide], for which the “fold improvement in potency compared to compound 2” value on recombinant human GALK1 [4] is listed as 7–9 fold.
Same read-out and setting: with `CC1=C(C(=O)NCc2cnn(C)c2)C(c2ccccc2Cl)N=C(Nc2nc3ccccc3o2)N1` (centres unmarked) [Compound 33, 2-(Benzo[d]oxazol-2-ylamino)-4-(2-chlorophenyl)-6-methyl-N-((1-methyl-1H-pyrazol-4-yl)methyl)-1,4-dihydropyrimidine-5-carboxamide] the figure was 7–9 fold; with `CC1=C(C(=O)Nc2cc(C(=O)O)ccn2)C(c2ccccc2Cl)N=C(Nc2nc3ccccc3o2)N1` (centres unmarked) [Compound 35, 2-(2-(Benzo[d]oxazol-2-ylamino)-4-(2-chlorophenyl)-6-methyl-1,4-dihydropyrimidine-5-carboxamido)isonicotinic Acid], 10 fold.
Take `CC1=C(C(=O)Nc2cc(C(=O)O)ccn2)C(c2ccccc2Cl)N=C(Nc2nc3ccc(F)cc3o2)N1` (centres unmarked) [Compound 38, 2-(4-(2-Chlorophenyl)-2-((6-fluorobenzo[d]oxazol-2-yl)amino)-6-methyl-1,4-dihydropyrimidine-5-carboxamido)isonicotinic Acid]: the “biochemical potency against GALK1” value at recombinant human GALK1 [4] is on record as “submicromolar”.
`CC1=C(C(=O)Nc2cc(C(=O)O)ccn2)C(c2ccccc2Cl)N=C(Nc2nc3cccc(N)c3o2)N1` (centres unmarked) [Compound 53, 2-(2-((7-Aminobenzo[d]oxazol-2-yl)amino)-4-(2-chlorophenyl)-6-methyl-1,4-dihydropyrimidine-5-carboxamido)isonicotinic Acid]: the “biochemical potency against GALK1” value on recombinant human GALK1 [4] is recorded as “submicromolar”. For the same compound, the “fold potency improvement over 35” value on recombinant human GALK1 [4] (ratio of GALK1 IC50 vs 35) amounted to 5 fold.
With `CC1=C(C(=O)NCc2cnn(C)c2)C(c2ccc(C)cc2Cl)N=C(Nc2nc3cccc(N)c3o2)N1` (centres unmarked) [Compound 67, 2-((7-aminobenzo[d]oxazol-2-yl)amino)-4-(2-chloro-4-methylphenyl)-6-methyl-N-((1-methyl-1H-pyrazol-4-yl)methyl)-1,4-dihydropyrimidine-5-carboxamide], the Papp at 30 min, 0.05 mM in series [5] (PAMPA) was determined as 315 ×10⁻⁶ cm/s.
Take `CC1=C(C(=O)NCc2cnn(C)c2)C(c2ccc(C)cc2Cl)N=C(Nc2nc3ccc(F)c(N)c3o2)N1` (centres unmarked) [Compound 68, 2-((7-Amino-6-fluorobenzo[d]oxazol-2-yl)amino)-4-(2-chloro-4-methylphenyl)-6-methyl-N-((1-methyl-1H-pyrazol-4-yl)methyl)-1,4-dihydropyrimidine-5-carboxamide]: the PAMPA in series [5] is on record as 485 10^−6 cm/s. Moreover, the “mouse GALK1 inhibition” value on mouse recombinant GALK1 [6] is given as “submicromolar”. The gal-1P/protein levels in [7] is ~ 50 % of control. The half-life at 1 μM in series [8] was determined as 47 min. Also, the “time up to which plasma concentrations stay above 1 μM” value in [9] (IP, single 50 mg/kg dose) is given as ~ 7 h. In addition, the “time after which compound levels are below LLQ” value in series [9] (IV, 3 mpk, plasma) stood at 2 h. For the same compound, in [9] (setting [10]), the clearance at 24 h is 19.9 mL/min/kg and the half-life is approximately 24 min.
With `CCn1cc(CNC(=O)C2=C(C)NC(Nc3nc4cccc(N)c4o3)=NC2c2ccc(C)cc2Cl)cn1` (centres unmarked) [Compound 69, 2-((7-Aminobenzo[d]oxazol-2-yl)amino)-4-(2-chloro-4-methylphenyl)-6-methyl-N-((1-ethyl-1H-pyrazol-4-yl)methyl)-1,4-dihydropyrimidine-5-carboxamide], the PAMPA in [5] is 632 10^−6 cm/s.
Regarding `CCn1cc(CNC(=O)C2=C(C)NC(Nc3nc4ccc(F)c(N)c4o3)=NC2c2ccc(C)cc2Cl)cn1` (centres unmarked) [Compound 70, 2-((7-Amino-6-fluorobenzo[d]oxazol-2-yl)amino)-4-(2-chloro-4-methylphenyl)-N-((1-ethyl-1H-pyrazol-4-yl)methyl)-6-methyl-1,4-dihydropyrimidine-5-carboxamide], in [5], the PAMPA is on record as 410 10^−6 cm/s. Further, at mouse recombinant GALK1 [6], the “mouse GALK1 inhibition” value was “submicromolar”. On recombinant human GALK1 [4] (6′-F vs des-fluoro 69), the “fold improvement in GALK1 inhibition over 69” value worked out at 4 fold.
For `CC1=C(C(=O)NCc2cnn(C)c2)[C@H](c2ccc(C)cc2Cl)N=C(Nc2nc3cccc(N)c3o2)N1` [Compound (R)-67, (R)-2-((7-Aminobenzo[d]oxazol-2-yl)amino)-4-(2-chloro-4-methylphenyl)-6-methyl-N-((1-methyl-1H-pyrazol-4-yl)methyl)-1,4-dihydropyrimidine-5-carboxamide], the PAMPA in series [5] is given as 661 10^−6 cm/s.
On to `CCn1cc(CNC(=O)C2=C(C)NC(Nc3nc4ccc(F)c(N)c4o3)=N[C@H]2c2ccc(C)cc2Cl)cn1` [Compound (R)-70, (R)-2-((7-Amino-6-fluorobenzo[d]oxazol-2-yl)amino)-4-(2-chloro-4-methylphenyl)-N-((1-ethyl-1H-pyrazol-4-yl)methyl)-6-methyl-1,4-dihydropyrimidine-5-carboxamide], for which the PAMPA in series [5] is 773 10^−6 cm/s. Further, the “mouse GALK1 inhibition” value on mouse recombinant GALK1 [6] was “submicromolar”. At recombinant human GALK1 [4] ((R) vs (S) enantiomer at C4), the “fold more potent than the (S)-enantiomer” value amounted to 18 fold.
On to `CCn1cc(CNC(=O)C2=C(C)NC(Nc3nc4ccc(F)c(N)c4o3)=N[C@@H]2c2ccc(C)cc2Cl)cn1` [Compound (S)-70, (S)-2-((7-Amino-6-fluorobenzo[d]oxazol-2-yl)amino)-4-(2-chloro-4-methylphenyl)-N-((1-ethyl-1H-pyrazol-4-yl)methyl)-6-methyl-1,4-dihydropyrimidine-5-carboxamide], for which, in series [5], the PAMPA is reported as 407 10^−6 cm/s.
